Measured values from ChEMBL document CHEMBL4689842, “EUbOPEN Chemogenomics Library wave 1” (2021).

Tests used:
HEK-293T = assay: Multiplex assay against HEK293T; assay type: toxicity, cell-based; details: human;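 on Population Tubulin-Different-Phenotype (%): share of the cells with healthy nuclei that show this phenotype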
Summary of the method: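 Compound was added to live cells that had been stained at seeding with Hoechst33342, BioTracker Green Microtubule Cytoskeleton Dye, MitoTracker Red and Annexin V Alexa Fluor 680, and imaging followed on a CQ1 microscope at 37°C and 5% CO2. CellPathfinder machine-learning gating divided cells into Hoechst high-intensity objects or normal cells, normal cells into healthy, pyknosed or fragmented nuclei, and pyknosed cells into mitotic or apoptotic. Tubulin, mitochondrial-mass and membrane-permeability phenotypes are per cents of healthy-nucleus cells.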

Fibroblast = assay: Incucyte cell viability with human fibroblast; assay type: toxicity, cell-based; details: 10 µM, compound concentration 10 uM; further: filed as whole numbers so only -1 and 0 and 1 occur
[1] = 12 h, 1 µM, compound concentration 1 uM, replicate 1
[2] = 12 h, 1 µM, compound concentration 1 uM, replicate 2
[3] = 12 h, 10 µM, compound concentration 10 uM, replicate 1
[4] = 12 h, 10 µM, compound concentration 10 uM, replicate 2
[5] = 24 h, 1 µM, compound concentration 1 uM, replicate 1
[6] = 24 h, 1 µM, compound concentration 1 uM, replicate 2
[7] = 24 h, 10 µM, compound concentration 10 uM, replicate 1
[8] = 24 h, 10 µM, compound concentration 10 uM, replicate 2

CCOc1ccn(-c2ccc(F)cc2)c(=O)c1C(=O)Nc1ccc(Oc2ccnc(N)c2Cl)c(F)c1 [BMS-777607]
Population Apoptotic (%) (HEK-293T; [1]): 25%
Population Fragmented Nuclei (%) (HEK-293T; [1]): 14%
Population Healthy Nuclei (%) (HEK-293T; [1]): 67%
Population Hoechst High Intensity Objects (%) (HEK-293T; [1]): 10%
Population Membrane Permeable-Phenotype (%) (HEK-293T; [1]): 6%
Population Mitochondria Different-Phenotype (%) (HEK-293T; [1]): 10%
Population Mitotic Cells (%) (HEK-293T; [1]): 75%
Population Normal (%) (HEK-293T; [1]): 89%
Population Pyknosed Nuclei (%) (HEK-293T; [1]): 17%
Population Tubulin-Different-Phenotype (%) (HEK-293T; [1]): 22%
Total Cell Count (HEK-293T; [1]): 624
Population Apoptotic (%) (HEK-293T; [2]): 5%
Population Fragmented Nuclei (%) (HEK-293T; [2]): 5%
Population Healthy Nuclei (%) (HEK-293T; [2]): 89%
Population Hoechst High Intensity Objects (%) (HEK-293T; [2]): 2%
Population Mitochondria Different-Phenotype (%) (HEK-293T; [2]): 16%
Population Mitotic Cells (%) (HEK-293T; [2]): 95%
Population Normal (%) (HEK-293T; [2]): 97%
Population Pyknosed Nuclei (%) (HEK-293T; [2]): 5%
Population Tubulin-Different-Phenotype (%) (HEK-293T; [2]): 48%
Total Cell Count (HEK-293T; [2]): 1393
Population Apoptotic (%) (HEK-293T; [3]): 23%
Population Fragmented Nuclei (%) (HEK-293T; [3]): 25%
Population Healthy Nuclei (%) (HEK-293T; [3]): 50%
Population Hoechst High Intensity Objects (%) (HEK-293T; [3]): 15%
Population Membrane Permeable-Phenotype (%) (HEK-293T; [3]): 4%
Population Mitochondria Different-Phenotype (%) (HEK-293T; [3]): 3%
Population Mitotic Cells (%) (HEK-293T; [3]): 76%
Population Normal (%) (HEK-293T; [3]): 84%
Population Pyknosed Nuclei (%) (HEK-293T; [3]): 25%
Population Tubulin-Different-Phenotype (%) (HEK-293T; [3]): 3%
Total Cell Count (HEK-293T; [3]): 432
Population Apoptotic (%) (HEK-293T; [4]): 15%
Population Fragmented Nuclei (%) (HEK-293T; [4]): 9%
Population Healthy Nuclei (%) (HEK-293T; [4]): 86%
Population Hoechst High Intensity Objects (%) (HEK-293T; [4]): 2%
Population Membrane Permeable-Phenotype (%) (HEK-293T; [4]): 2%
Population Mitochondria Different-Phenotype (%) (HEK-293T; [4]): 7%
Population Mitotic Cells (%) (HEK-293T; [4]): 84%
Population Normal (%) (HEK-293T; [4]): 97%
Population Pyknosed Nuclei (%) (HEK-293T; [4]): 4%
Population Tubulin-Different-Phenotype (%) (HEK-293T; [4]): 5%
Total Cell Count (HEK-293T; [4]): 1444
Population Apoptotic (%) (HEK-293T; [5]): 17%
Population Fragmented Nuclei (%) (HEK-293T; [5]): 11%
Population Healthy Nuclei (%) (HEK-293T; [5]): 76%
Population Hoechst High Intensity Objects (%) (HEK-293T; [5]): 10%
Population Membrane Permeable-Phenotype (%) (HEK-293T; [5]): 10%
Population Mitochondria Different-Phenotype (%) (HEK-293T; [5]): 12%
Population Mitotic Cells (%) (HEK-293T; [5]): 82%
Population Normal (%) (HEK-293T; [5]): 89%
Population Pyknosed Nuclei (%) (HEK-293T; [5]): 12%
Population Tubulin-Different-Phenotype (%) (HEK-293T; [5]): 40%
Total Cell Count (HEK-293T; [5]): 625
Population Apoptotic (%) (HEK-293T; [6]): 9%
Population Fragmented Nuclei (%) (HEK-293T; [6]): 10%
Population Healthy Nuclei (%) (HEK-293T; [6]): 84%
Population Hoechst High Intensity Objects (%) (HEK-293T; [6]): 6%
Population Membrane Permeable-Phenotype (%) (HEK-293T; [6]): 12%
Population Mitochondria Different-Phenotype (%) (HEK-293T; [6]): 4%
Population Mitotic Cells (%) (HEK-293T; [6]): 90%
Population Normal (%) (HEK-293T; [6]): 93%
Population Pyknosed Nuclei (%) (HEK-293T; [6]): 4%
Population Tubulin-Different-Phenotype (%) (HEK-293T; [6]): 70%
Total Cell Count (HEK-293T; [6]): 1553
Population Apoptotic (%) (HEK-293T; [7]): 25%
Population Fragmented Nuclei (%) (HEK-293T; [7]): 18%
Population Healthy Nuclei (%) (HEK-293T; [7]): 69%
Population Hoechst High Intensity Objects (%) (HEK-293T; [7]): 13%
Population Membrane Permeable-Phenotype (%) (HEK-293T; [7]): 6%
Population Mitochondria Different-Phenotype (%) (HEK-293T; [7]): 3%
Population Mitotic Cells (%) (HEK-293T; [7]): 74%
Population Normal (%) (HEK-293T; [7]): 86%
Population Pyknosed Nuclei (%) (HEK-293T; [7]): 12%
Population Tubulin-Different-Phenotype (%) (HEK-293T; [7]): 5%
Total Cell Count (HEK-293T; [7]): 433
Population Apoptotic (%) (HEK-293T; [8]): 8%
Population Fragmented Nuclei (%) (HEK-293T; [8]): 27%
Population Hoechst High Intensity Objects (%) (HEK-293T; [8]): 2%
Population Membrane Permeable-Phenotype (%) (HEK-293T; [8]): 5%
Population Mitochondria Different-Phenotype (%) (HEK-293T; [8]): 1%
Population Mitotic Cells (%) (HEK-293T; [8]): 91%
Population Normal (%) (HEK-293T; [8]): 97%
Population Pyknosed Nuclei (%) (HEK-293T; [8]): 2%
Total Cell Count (HEK-293T; [8]): 2353
Growth Rate (Fibroblast; 6 h, replicate number 1, timepoint 6 hours): 0
Growth Rate (Fibroblast; 12 h, replicate number 1, timepoint 12 hours): 0
Growth Rate (Fibroblast; 18 h, replicate number 1, timepoint 18 hours): 0
Growth Rate (Fibroblast; 24 h, replicate number 1, timepoint 24 hours): 0
